We go through 34 compounds from ChEMBL document CHEMBL1143645, “Structure-activity relationship study of novel necroptosis inhibitors” (Bioorg Med Chem Lett, 2005).

pEC50: −log10 of the molar value.

The subject of one data set is Jurkat. In words: Effective concentration required for inhibition of necroptosis in FADD deficient Jurkat T cells treated with TNF-alpha. The class given is functional, cell-based. To be noted: Homo sapiens. The essentials:
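FADD-deficient human Jurkat T cells given human TNFα 10 ng/mL plus rising concentrations of inhibitor for 24 h. Viability read by luminescent ATP-based assay and corrected for nonspecific toxicity. EC50 from nonlinear regression of sigmoid variable-slope dose–response curves, log inhibitor concentration versus viability.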

Data set [1] is described as follows: Maximum concentration in female mouse upon intravenous administration. The class given is ADME, organism-based. Set-up: route intravenous. The settings on record: in vivo. A digest of the protocol:
(§1)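 CD-1 mice of each sex given a single intravenous dose of 1 mg/kg. Vehicle was 10% propylene glycol in normal saline, dosing solution 0.16 mg/mL. Plasma pharmacokinetics followed over 8 h to give AUC, Cmax, half-life, Vss and clearance.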

A short description of data set [2]: Clearance value in male mouse upon intravenous administration. It is filed as ADME, organism-based. The settings on record: in vivo, read-out: CLs. A digest of the protocol: as §1
A short description of data set [3]: Plasma concentration in male mouse after 180 min intravenous administration. It is filed as ADME. A digest of the protocol: (§2)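 Male CD-1 mice dosed intravenously at 1 mg/kg in 10% propylene glycol/normal saline (0.16 mg/mL). Brain and plasma concentrations measured at set post-injection times, and brain-to-plasma ratio calculated.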
The nature of data set [4]: Volume of distribution at steady state was determined in male mouse upon intravenous administration. It is filed as ADME, organism-based. To be noted: in vivo. The essentials:
as §1

Data set [5] is described as follows: Clearance value in female mouse upon intravenous administration. The class given is ADME, organism-based. The settings on record: in vivo, read-out: CLs. The essentials:
as §1

A short description of data set [6]: Maximum concentration in male mouse upon intravenous administration. The class given is ADME, organism-based. Set-up: route intravenous. The settings on record: in vivo. A digest of the protocol:
as §1

A short description of data set [7]: Ratio between concentration in brain to that of plasma was determined n male mouse after 30 min intravenous administration. The class given is ADME. A digest of the protocol:
as §2

The nature of data set [8]: Brain concentration in male mouse after 30 min intravenous administration. It is filed as ADME. The essentials:
as §2

Data set [9] in a line: Area under curve concentration in male mouse after 8 hours of intravenous administration. The class given is ADME. Also on record: time < 8 hr, route intravenous. To be noted: in vivo. The essentials:
as §1

Data set [10] is described as follows: Plasma concentration in male mouse after 30 min intravenous administration. It is filed as ADME. The essentials:
as §2

Data set [11] can be described thus: Area under curve concentration in female mouse after 8 hours of intravenous administration. The class given is ADME. Set-up: time < 8 hr, route intravenous. The settings on record: in vivo. A digest of the protocol:
as §1

For orientation: pEC50 means the EC50 on a negative log10 scale, so that one unit is a factor of ten. The low end stands for a high EC50, the high end for a low EC50. Compound `Cc1cccc2c(CC3NC(=O)N(C)C3=O)c[nH]c12` (stereo unspecified) gave a pEC50 in the data set on Jurkat of 6.48.

As usually defined, the Cmax is the highest concentration seen after dosing. A word on the Vss: it is the apparent volume that relates the amount in the body to the concentration in plasma or blood. A low value points to confinement near the circulation. What is called Kp is the ratio of the level in a tissue or fluid to that in plasma or blood. In general, AUC refers to concentration integrated over time. On to `CN1C(=O)NC(Cc2c[nH]c3c(Cl)cccc23)C1=O` (stereo unspecified), for which the Cmax in data set [1] is 573 ng/mL; in data set [6], 873 ng/mL. Also, the clearance turned out to be 61 mL/min/kg in data set [2] and 100 mL/min/kg in data set [5]. This compound also yielded a concentration at 3 h in [3] of 3 nM. The Vss in [4] came to 2.5 L/kg. Further, the Vd in [4] (male, read-out: Vss) was 2.5 L/kg. In addition, the pEC50 in the data set with Jurkat is 6.68. Also, the Kp at 0.5 h in [7] was determined as 2.4. Further, the concentration at 0.5 h in [8] is 740 nM; in data set [10], 310 nM. Moreover, the results for the AUC at 8 h in data set [9] and in data set [11] were 274 ng·h/mL and 165 ng·h/mL, respectively.

The compound `CN1C(=O)C(Cc2c[nH]c3c(F)cccc23)NC1=S` (stereo unspecified) showed a pEC50 in the data set on Jurkat of 6.59.

The compound `O=C1NC(=S)NC1Cc1c[nH]c2ccccc12` (stereo unspecified) showed a pEC50 in the data set on Jurkat of less than 5.00.

`CN1C(=O)NC(Cc2c[nH]c3cc(Cl)ccc23)C1=O` (stereo unspecified) showed a pEC50 with Jurkat of 5.24.

In the data set with Jurkat, `CN1C(=O)NC(Cc2c[nH]c3cccc(Cl)c23)C1=O` (stereo unspecified) showed a pEC50 of 5.04.

In the data set with Jurkat, `Cc1[nH]c2ccccc2c1CC1NC(=O)N(C)C1=O` (stereo unspecified) showed a pEC50 of less than 5.00.

Consider `CN1C(=O)N[C@H](Cc2c[nH]c3c(Cl)cccc23)C1=O`, for which, in the data set on Jurkat, the pEC50 was 7.30.

Compound `CCCCN1C(=O)NC(Cc2c[nH]c3c(Cl)cccc23)C1=O` (stereo unspecified) showed a pEC50 in the data set with Jurkat of 6.07.

`CCN1C(=O)N[C@@H](Cc2c[nH]c3c(Cl)cccc23)C1=O` showed a pEC50 in the data set on Jurkat of 6.74.

On to `CN1C(=O)C(Cc2c[nH]c3c(Cl)cccc23)N(C)C1=O` (stereo unspecified), for which, in the data set on Jurkat, the pEC50 is less than 5.00.

Compound `CN1C(=O)C(Cc2csc3ccccc23)NC1=S` (stereo unspecified) had a pEC50 in the data set with Jurkat of 5.32.

Take `CN1CC(Cc2c[nH]c3c(Cl)cccc23)NC1=O` (stereo unspecified): in the data set with Jurkat, the pEC50 was less than 5.00.

`CN1C(=O)NC(Cc2csc3ccccc23)C1=O` (stereo unspecified) showed a pEC50 in the data set on Jurkat of 5.25.

`O=C1NC(=O)C(Cc2c[nH]c3ccccc23)N1` (stereo unspecified) gave a pEC50 with Jurkat of less than 5.00.

`CCCCOc1cccc2c(CC3NC(=O)N(C)C3=O)c[nH]c12` (stereo unspecified) gave a negative logarithm of the EC50 (pEC50) in the data set with Jurkat of 6.57.

Turning to `CN1C(=O)NC(Cc2c[nH]c3ccccc23)C1=O` (stereo unspecified), the negative-log EC50 (pEC50) in the data set with Jurkat was 5.89.

`CN1C(=O)NC(Cc2c[nH]c3c(OCc4ccccc4)cccc23)C1=O` (stereo unspecified) had a pEC50 in the data set on Jurkat of less than 5.00.

With `CN1C(=O)C(Cc2c[nH]c3ccccc23)NC1=S` (stereo unspecified) [NECROSTATIN], the pEC50 with Jurkat is 6.31.

`COc1cccc2c(CC3NC(=S)N(C)C3=O)c[nH]c12` (stereo unspecified) showed a negative-log EC50 (pEC50) in the data set on Jurkat of 6.20.

Compound `CN1C(=O)C(Cc2cn(C)c3ccccc23)NC1=S` (stereo unspecified) had a pEC50 in the data set on Jurkat of less than 5.00.

Turning to `CN1C(=O)NC(Cc2c[nH]c3c(Cl)cc(Cl)cc23)C1=O` (stereo unspecified), the pEC50 in the data set with Jurkat is less than 5.00.

As to `COc1cccc2c(CC3NC(=O)N(C)C3=O)c[nH]c12` (stereo unspecified), the pEC50 in the data set with Jurkat was 6.15.

Regarding `CN1C(=O)C(Cc2c[nH]c3c(Br)cccc23)NC1=S` (stereo unspecified), the pEC50 in the data set with Jurkat is 6.80.

Consider `CN1C(=O)NC(Cc2cn(C)c3c(Cl)cccc23)C1=O` (stereo unspecified), for which the negative-log EC50 (pEC50) with Jurkat is 5.42.

With `CN1C(=O)NC(Cc2c[nH]c3c(F)cccc23)C1=O` (stereo unspecified), in the data set with Jurkat, the pEC50 is 6.23.

Turning to `CN1C(=O)OC(Cc2c[nH]c3c(Cl)cccc23)C1=O` (stereo unspecified), the pEC50 in the data set on Jurkat was 6.42.

Turning to `COc1ccc2[nH]cc(CC3NC(=O)N(C)C3=O)c2c1` (stereo unspecified), the pEC50 in the data set with Jurkat was less than 5.00.

As to `O=C1NC(Cc2c[nH]c3c(Cl)cccc23)CO1` (stereo unspecified), the pEC50 in the data set with Jurkat is less than 5.00.

In the data set on Jurkat, `CN1C(=O)C(Cc2cn(C)c3c(Cl)cccc23)NC1=S` (stereo unspecified) gave a pEC50 of less than 5.00.

Consider `CN1C(=O)C(Cc2c[nH]c3cc(Cl)ccc23)NC1=S` (stereo unspecified), for which, in the data set with Jurkat, the pEC50 was less than 5.00.

`CN1C(=O)C(Cc2c[nH]c3c(Cl)cccc23)NC1=S` (stereo unspecified): the pEC50 in the data set with Jurkat was 6.74.

Compound `CC(C)N1C(=O)NC(Cc2c[nH]c3c(Cl)cccc23)C1=O` (stereo unspecified) gave a pEC50 in the data set on Jurkat of less than 5.00.

In the data set on Jurkat, `CN1C(=O)N[C@@H](Cc2c[nH]c3c(Cl)cccc23)C1=O` had a pEC50 of 6.64.
